Experiments:
Rattus norvegicus [1] = test: Suppression of conditional avoidance after peroral administration; type: functional; conditions: po
How it was run: (§1)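 Fasted male Wistar rats (150–250 g) were trained to jump to a platform at a buzzer to avoid grid shock (1.1 mA/s). After oral dosing they were tested every 20 min for 6 h over 19 trials, 10 rats per dose, each rat used once. Peak effect was the mean of the four consecutive trials with the largest effect, computed from response latency. ED50 read graphically from at least three doses.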

[2] = target: Dopamine receptor (Rattus norvegicus) (UniProt P25115+P19020+P30729+P18901+P61169); test: Compound was tested for its effect on norepinephrine turnover in rat at dose of 10+/-250 mg/kg; type: functional, organism-based; conditions: in the assay text read “64+/-250 mg/kg” for “10+/-250 mg/kg”
How it was run: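 Male Long-Evans rats were given vehicle or agent ip 30 min before α-methyl-p-tyrosine (250 mg/kg) and killed 4 h after it. Brain NE and DA were isolated on Sephadex G-10 and measured spectrofluorometrically. Values are percent of vehicle-treated, with at least five determinations per value.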

[3] = target: Muscarinic acetylcholine receptor; test: Binding affinity against Muscarinic acetylcholine receptor in rat brain using [3H]- QNB; type: tissue-based
How it was run: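 Muscarinic sites in rat brain stem membranes (male Long-Evans, 150–250 g), labelled with [3H]quinuclidinyl benzilate at 0.03 nM final. Oxotremorine at 100 μM final served as the reference displacer. IC50 from four or five concentrations by nonlinear curve fitting.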

Rattus norvegicus [4] = test: Inhibition of conditional avoid in rats after peroral administration; type: functional; conditions: po; how it was run: as §1
Rattus norvegicus [5] = test: Compound was tested for its affect on the accumulation of the dopamine metabolite homovanillic acid (HAV) in the rat striatum at 8 mg/kg dose after peroral administration; type: functional; conditions: route oral
How it was run: (§2)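 Male Long–Evans rats were dosed orally and decapitated 2 h later. Striatal HVA was isolated on Sephadex G-10 and measured spectrofluorometrically, expressed as % control ± SEM.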

Dopamine receptor = test: Binding affinity against dopamine receptor using [3H]- haloperidol in rat brain; type: tissue-based
How it was run: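 Nonspecific binding defined with (+)-butaclamol at 0.1 μM final. IC50 fitted by nonlinear curve fit from four or five concentrations in triplicate.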

Rattus norvegicus [6] = test: Compound was tested for its affect on the accumulation of the dopamine metabolite homovanillic acid (HAV) in the rat striatum at 83 mg/kg dose after peroral administration; type: functional; conditions: route oral; how it was run: as §2
[7] = target: T1, Adrenergic receptor alpha-1 (Rattus norvegicus, UniProt P15823+P23944+P43140); test: Binding affinity against lpha-1 adrenergic receptor using [3H]- WB-4101; type: protein assay
T1 sequence (P15823 whole entry): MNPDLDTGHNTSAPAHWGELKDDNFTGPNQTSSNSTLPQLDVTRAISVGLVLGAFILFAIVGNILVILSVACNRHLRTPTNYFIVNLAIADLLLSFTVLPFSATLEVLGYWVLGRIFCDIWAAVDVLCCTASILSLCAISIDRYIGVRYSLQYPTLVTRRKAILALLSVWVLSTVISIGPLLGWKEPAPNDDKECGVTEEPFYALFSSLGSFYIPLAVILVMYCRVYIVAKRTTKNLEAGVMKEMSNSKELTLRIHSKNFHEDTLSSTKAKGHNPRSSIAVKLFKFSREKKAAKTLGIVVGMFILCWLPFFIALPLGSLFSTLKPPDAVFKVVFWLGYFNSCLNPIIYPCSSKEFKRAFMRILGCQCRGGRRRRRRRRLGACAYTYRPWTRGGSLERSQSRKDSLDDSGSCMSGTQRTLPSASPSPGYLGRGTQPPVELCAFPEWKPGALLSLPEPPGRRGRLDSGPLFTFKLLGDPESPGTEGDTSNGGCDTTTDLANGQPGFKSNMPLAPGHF
T1 sequence (P23944 whole entry): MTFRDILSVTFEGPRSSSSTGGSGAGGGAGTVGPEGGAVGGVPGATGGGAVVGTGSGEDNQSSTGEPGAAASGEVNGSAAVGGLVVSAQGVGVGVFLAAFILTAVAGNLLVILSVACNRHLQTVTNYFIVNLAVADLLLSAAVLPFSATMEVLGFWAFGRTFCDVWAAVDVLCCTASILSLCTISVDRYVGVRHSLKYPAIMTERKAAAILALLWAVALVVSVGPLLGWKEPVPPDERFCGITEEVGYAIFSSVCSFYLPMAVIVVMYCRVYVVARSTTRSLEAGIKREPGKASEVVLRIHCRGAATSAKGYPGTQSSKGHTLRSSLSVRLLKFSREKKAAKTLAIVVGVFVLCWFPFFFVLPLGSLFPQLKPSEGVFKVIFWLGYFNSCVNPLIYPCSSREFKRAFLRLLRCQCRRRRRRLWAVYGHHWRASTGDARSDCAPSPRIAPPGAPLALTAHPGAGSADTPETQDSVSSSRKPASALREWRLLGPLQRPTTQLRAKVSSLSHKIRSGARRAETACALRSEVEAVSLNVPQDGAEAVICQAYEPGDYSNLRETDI
T1 sequence (P43140 whole entry): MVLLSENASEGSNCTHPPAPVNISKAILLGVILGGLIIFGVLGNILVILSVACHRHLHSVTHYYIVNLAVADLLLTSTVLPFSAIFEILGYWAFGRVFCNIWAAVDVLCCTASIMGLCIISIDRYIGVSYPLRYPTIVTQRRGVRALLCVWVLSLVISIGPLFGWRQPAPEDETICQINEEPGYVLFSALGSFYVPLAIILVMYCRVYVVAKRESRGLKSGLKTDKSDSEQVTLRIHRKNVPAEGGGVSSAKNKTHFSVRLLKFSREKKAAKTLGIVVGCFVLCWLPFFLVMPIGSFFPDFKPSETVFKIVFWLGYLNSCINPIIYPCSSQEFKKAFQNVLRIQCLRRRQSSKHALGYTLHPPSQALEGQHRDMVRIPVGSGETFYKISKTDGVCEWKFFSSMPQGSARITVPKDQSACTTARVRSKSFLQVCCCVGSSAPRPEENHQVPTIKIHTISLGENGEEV
How it was run: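 α1-Adrenergic binding in rat frontal cerebral cortex membranes (male Long-Evans, 150–250 g) with [3H]WB4101 at 0.5 nM final. (-)-Norepinephrine at 100 μM final was the reference standard. IC50 from four or five concentrations by nonlinear curve fitting.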

Rattus norvegicus [8] = test: Compound was tested for serum prolactin assay method in rats at 10 mg/kg dose after peroral administration; type: functional; conditions: route oral
How it was run: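 Seven-week-old male Sprague–Dawley rats, five per group, were dosed orally and killed by decapitation 1 h later. Serum prolactin from trunk blood was measured by radioimmunoassay with [125I]-PRL and expressed as % of control (mean ± SEM).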

Mus musculus = test: Effective dose required for inhibition of locomotion/ataxia in mice administered intraperitoneally; type: functional; conditions: ip
How it was run: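 Male Swiss–Webster mice (20–30 g, unfasted), nine per dose in groups of three, dosed ip in 0.2% methocel (dose as parent compound) 1 h before testing. Ataxia was scored first on an inverted screen over 60 s as % of mice falling. […] ED50 from at least three doses.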

Rattus norvegicus [9] = species: Rattus norvegicus; test: Effective dose required for inhibition of Sidman avoidance in rats; type: functional
How it was run: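 Mature male Long–Evans rats, trained on a modified Sidman avoidance schedule in lever-equipped operant chambers, were dosed orally and tested in 6-h sessions. Inhibition was expressed as % of each animal's own nondrug responding. At least three doses were given to four animals, with sessions at least 1 week apart. ED50 from nonlinear regression of dose–effect.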

## Cc1nn(C)c(NC(=O)CNCCCN2CCCCC2C)c1C(=O)c1ccccc1F (stereo unspecified)
Rattus norvegicus [1]
  ED50: 43 mg/kg
[2]
  Control: 53.7%
[3]
  IC50: > 10 µM
Rattus norvegicus [4]
  ED50: 43.5 mg/kg

## CCN(CC)CC(=O)Nc1c(C(=O)c2ccccc2F)c(C)nn1C
Rattus norvegicus [5]
  Control: 131.9%
Dopamine receptor
  IC50: > 10 µM
Rattus norvegicus [6]
  Control: 102.1%
[7]
  IC50: > 10 µM
Rattus norvegicus [8]
  Control: 52.9%

## Cc1nn(C)c(N)c1C(=O)c1ccccc1F
Mus musculus
  ED50: 8 mg/kg
Rattus norvegicus [9]
  ED50: 20 mg/kg
